Type in all cases: cell-based
The subject of one assay is PLD. Description: PLD activity inhibition in A549 cells. The conditions noted are these: read-out: IC50 for PLD inhibition.
For the next assay, the system named is A549 cells. Put plainly: WST-1 cell viability assay, A549. The conditions noted are these: read-out: IC50 of viability. In short, it runs like this: (§1)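 Cells grown in DMEM or RPMI 1640 with 10% FBS and 1% penicillin/streptomycin at 37 °C, 5% CO2. Seeded at 5 × 10^3 cells/well and held 24 h at 37 °C, then exposed to test compound for 48 h. WST-1 absorbance was read at 450 nm, in triplicate. IC50 was taken as the concentration giving 50% growth inhibition versus control.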
Background: Tetrazolium assays rely on reduction of a dye to a coloured formazan, in cell work by metabolically active cells.

Another assay has as its system HCT116 cells. Description: WST-1 cell viability assay, HCT116. Particulars: read-out: IC50 of viability; HCT116, WST-1, 48 h. In short, it runs like this: as §1

pIC50: −log10 of the molar value. Read-outs that look alike come from different tables or passages of the source.

The term pIC50 denotes the IC50 on a negative log10 scale, so that one unit is a factor of ten.

As for “3,5-Bis(trifluoromethyl)phenyl 5-Fluoro-1H-indole-2-carboxylate [3ac]”, the negative logarithm of the IC50 (pIC50) with PLD was 5.51; in the assay on A549 cells (A549, WST-1, 48 h), 4.30; in the assay on HCT116 cells, less than 4.30.

Turning to `C[C@@H](CN1CCC(n2c(=O)[nH]c3cc(Cl)ccc32)CC1)NC(=O)c1ccc2ccccc2c1` [VU0155069, reference compound], the negative-log IC50 (pIC50) with A549 cells (Homo sapiens, A549, 48 h) was 4.73.

For “N-(3,4-Dihydroxyphenyl)-5-fluoro-1H-indole-2-carboxamide [4c]”, the pIC50 with PLD was 5.37; in the assay with A549 cells (A549, WST-1, 48 h), less than 3.70; with HCT116 cells it was less than 4.30.

The values are drawn from PMC11913021 (Journal of Medicinal Chemistry, 2024).
